Screens deposited in PubChem by several laboratories.
b-catenin transl = alters nuclear translocation of beta-catenin in HeLa cells; immunofluorescence imaging; nuclear translocation activity, % at 5 µM; 190,000 compounds, 0.3% hits; AID 1665;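 active means nuclear translocation activity above 50% at 5 µM, with a well cell count of 50 or more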;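 further: per-cell ratio of nuclear to cytoplasmic median beta-catenin stain intensity; plate controls were DMSO negative control for no effect and GSK-3 inhibitor IX positive control for full effect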
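Test system: human HeLa cells, endogenous beta-catenin. Times: 24 h compound exposure, 37°C. Measured by: beta-catenin immunofluorescence imaging with DAPI.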
STAT1 inh = STAT1 signaling inhibition; NIH 3T3 STAT1-luciferase reporter, IFN-gamma, luminescence; inhibition, % at 5.5 µM; 200,000 compounds, 0.35% hits;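 active means inhibition above a set limit, the mean inhibition across all tested compounds plus 3 SD, cut at about 34% in these data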;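 further: 0% = IFN-gamma with DMSO and 100% = IFN-gamma with 300 µM nifuroxazide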
MT stabilize HCS = microtubule stabilization, imaging screen | HeLa tubulin immunostaining HCS, 24 h; share of cells brighter than vehicle mean+2SD | % tubulin-high responders, % at 10 µM | 200,000 compounds, 0.83% hits;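 active means plate Z-score above 3 for both tubulin-high and condensed-nucleus cell shares, with cell loss under 80%, at 10 µM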;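 further: anti alpha tubulin signal scored within the nucleus-defined area of each cell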
STAT3 blocker = reduces IL-6 driven STAT3 reporter signal; U3A cells, IL-6 STAT3-luciferase reporter, luminescence; host cell line lacks STAT1; inhibition, % at 5.5 µM; 190,000 compounds, 0.89% hits;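 active means inhibition above the mean inhibition across all screened compounds plus 3 SD, cut at about 44% in these data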;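 further: 0% = DMSO only wells and 100% = 100 µM nifuroxazide control wells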
STAT3 act-1 = activators of IL-6 induced STAT3 signaling; 190,000 compounds, 0.91% hits; U3A cells, IL-6 STAT3-luciferase reporter, luminescence; 100% = signal with IL-6 EC80 alone; activation (% of control), % at 5.6 µM;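 active means activation above the screen-wide mean of compound activation plus 3 SD, cut at about 130% in these data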;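 further: 0% = background luminescence of wells with medium and substrate only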
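Material: human STAT1-deficient U3A cells with stable STAT3-luciferase reporter / Probe or stimulus: IL-6 stimulus at 33 ng/mL final / Schedule: 1 h compound pre-exposure, 6 h IL-6 stimulation, 37 °C / Technique: luminescence / Read-out basis: percent of IL-6-only median luminescence / Control set: IL-6-only high control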
STAT3 act-2 = confirmation of STAT3 signaling activators; potentiation (% of control), % at 5.7 µM; U3A STAT3-luciferase reporter, IL-6 potentiation, luminescence; U3A cells lack STAT1; 100 means same as IL-6 alone; 1,200 compounds, 64% hits; shares compounds with STAT3 act-1;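 active means percent activation of the STAT3 luciferase reporter above a set limit taken from the earlier primary screen, cut at about 130% in these data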;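 further: 0% = background signal of medium plus substrate and 100% = median of IL-6 with DMSO wells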
NFkB act STAT3ct = NF-kappaB activation in STAT3 activator counter-screen; shares compounds with STAT3 act-1; human cells, NF-kappaB reporter activation; activation (% of control), % at 5.7 µM; 1,200 compounds, 11% hits; AID 1309; in the data active means activation above about 120%;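 further: reporter induced by TNF-alpha stimulation; 100% = median of stimulated DMSO wells and 0% = no signal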
STAT1 act = activates STAT1, counter-screen to STAT3 activators; shares compounds with STAT3 act-1; activation (% of control), % at 5.7 µM; NIH 3T3 STAT1-luciferase reporter, IFN-gamma, luminescence; 1,200 compounds, 13% hits;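 active means activation above the solvent-only control well mean plus 3 SD, set per screening run, cut at about 120% in these data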;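 further: 100% = IFN-gamma with DMSO median signal so 100% means no change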
An asterisk follows results filed as active; / = no result given. Only some compounds are listed: those with a hit (about 2.4% of all), similar ones and a draw of the others.

SMILES	b-catenin transl	STAT1 inh	MT stabilize HCS	STAT3 blocker	STAT3 act-1	STAT3 act-2	NFkB act STAT3ct	STAT1 act
O=C(Nc1ccc2c(c1)oc1ccc(S(=O)(=O)N3CCCC3)cc12)C1CC1	/	-1.0	5.1	-60.5	154.3*	94.0	103.4	102.3
COC(=O)c1ccc(OC(=O)CS(=O)c2ccccc2[N+](=O)[O-])cc1 (stereo unspecified)	-2.6	30.8	2.6	-11.2	122.0	/	/	/
COc1cc2c(cc1OC)C(c1ccc3c(c1)OCO3)C1=C(CC(C)(C)CC1=O)N2 (stereo unspecified)	-0.5	5.9	1.9	9.9	94.9	/	/	/
CC(=O)Nc1sc(N/N=C\c2ccccc2)nc1-c1cccs1	1.2	-4.0	3.4	-47.6	139.7*	177.2*	107.2	113.6
Cc1nn(CCC(=O)NNC(=S)Nc2ccc([N+](=O)[O-])cc2)c(C)c1[N+](=O)[O-]	-2.3	4.2	2.3	-46.8	140.3*	135.6*	104.2	102.5
CCc1ccc(NC(=O)C(C)OC(=O)c2cccc(S(=O)(=O)N3CCc4ccccc4C3)c2)cc1 (stereo unspecified)	0.0	-4.5	4.2	-2.3	107.0	/	/	/
COc1ccc(-c2nnc(Nc3nc4c(OC)cccc4s3)o2)c(OC)c1	11.2	-10.1	10.2	-10.8	114.9	/	/	/
N#Cc1ccc(OCC(=O)N/N=C/C2CC=CCC2)cc1 (stereo unspecified)	0.7	-4.0	2.8	-0.7	102.5	/	/	/
COC(=O)c1[nH]c(C)c(/C(O)=C2\C(=O)C(=O)N(CCN3CCOCC3)C2c2ccc(C)o2)c1C (stereo unspecified)	-0.4	/	/	/	/	/	/	/
Cn1nc(-c2ccc(Cl)cc2)c2cc(C(=O)NC3CC3)sc21	/	-0.9	1.9	-85.6	174.0*	184.7*	123.0*	135.1*
Cc1[nH]c2ccccc2c1/C=N/Nc1ccc(F)cc1F	-0.2	-14.1	3.5	-58.6	154.8*	142.0*	107.9	121.1*
Cc1ccc(Sc2c(C=O)c3ccccc3n2C)cc1	0.7	11.4	15.1	-62.7	156.9*	128.4	81.1	87.4
O=c1c2ccccc2ncn1Cc1nc2ccccc2s1	0.1	5.4	3.3	-7.7	112.3	/	/	/
Cc1cc(O)c(NC(=O)c2ccc(Br)o2)cc1C	-0.3	11.7	2.1	-70.8	160.8*	150.6*	115.2	95.3
Cc1cccc(NC(=O)C2=C(O)c3ccccc3N(C)S2(=O)=O)c1	-2.7	1.0	1.1	-60.4	155.0*	95.0	108.8	99.0
NS(=O)(=O)c1ccc(CCN=Cc2ccccc2O)cc1	-1.7	-0.9	1.4	1.3	97.2	/	/	/
Cc1nc2ccc(Br)cn2c1C(=O)N/N=C\c1ccccc1[N+](=O)[O-]	-0.2	7.1	2.2	-49.8	147.7*	132.5	97.1	101.6
O=C(O)c1sccc1SCc1ccc(Cl)cc1Cl	/	-0.2	1.4	-39.2	137.3*	116.1	103.4	90.7
C=CCNCC(O)COc1ccc(C(C)=O)cc1OC (stereo unspecified)	-1.6	/	/	/	/	/	/	/
Cc1cc2ncc(-c3ccc(Cl)cc3)cn2n1	-1.3	-37.2	4.5	21.4	82.9	/	/	/
Cc1nn(Cc2ccccc2)c(C)c1NC(=O)CCCn1nc([N+](=O)[O-])cc1C	-4.7	3.2	1.3	4.6	100.9	/	/	/
CCc1ccc2nc(SCC(=O)Nc3ccccc3N3CCOCC3)c(C#N)cc2c1	19.2	/	/	/	/	/	/	/
O=C1NC(=O)C(Nc2cccc3ccccc23)S1 (stereo unspecified)	0.4	6.2	2.1	-45.9	141.5*	129.0	102.6	94.3
CC(=O)NCCC(=O)N1CCc2c([nH]c3ccccc23)C1c1cccc(C)c1 (stereo unspecified)	2.2	-6.2	1.5	-50.2	146.7*	144.1*	106.4	114.4
CCN(CC)CCCNC(CC(=O)Nc1cccc([N+](=O)[O-])c1)C(=O)O (stereo unspecified)	-4.5	-1.9	2.3	-5.8	102.6	/	/	/
SMILES	b-catenin transl	STAT1 inh	MT stabilize HCS	STAT3 blocker	STAT3 act-1	STAT3 act-2	NFkB act STAT3ct	STAT1 act
COc1ccc(CNc2ccc3cn[nH]c3c2)c(OC)c1OC	/	11.0	1.3	-53.0	144.4*	129.1	94.9	93.4
COc1cc2c(cc1NC(=O)c1ccncc1)oc1ccccc12	/	-18.2	3.5	-60.5	154.8*	136.6*	104.9	119.7
COC(=O)c1ccccc1NC(=O)CSc1nnc(-c2ccc(C)cc2)o1	3.0	-25.2	3.4	-6.6	108.8	/	/	/
COc1cc(OC)cc(C(=O)Nc2c(F)cccc2F)c1	-0.9	4.2	3.6	7.1	97.1	/	/	/
Clc1ccc2nc(SCc3nnc(-c4ccccc4)o3)[nH]c2c1	-2.1	8.9	1.9	8.6	93.3	/	/	/
CCN(CC)CCNC(=O)c1cc2c(-c3ccc(Cl)cc3)nn(C)c2s1	/	7.9	2.7	-80.2	176.9*	164.5*	105.8	96.7
S=C(Nc1ccc(Cl)cc1)Nc1cccc2cnccc12	-1.7	8.6	4.3	-48.6	146.6*	143.7*	97.4	100.4
O=c1[nH]c2cc(NCCO)c([N+](=O)[O-])cc2[nH]1	-2.4	-3.8	1.9	0.0	103.2	/	/	/
Cc1ccc(O)c(NC(=S)NC(=O)/C=C/c2ccco2)c1	-0.5	-0.7	30.8	-5.3	107.7	/	/	/
N/N=C(\c1ccccc1)C12CN3CN(CN(C3)C1)C2	-0.7	-5.9	1.6	-0.8	100.9	/	/	/
COC(=O)c1sc(NC(=O)c2cc3c(s2)CCCC3)nc1C	/	-59.4	2.0	20.8	85.1	/	/	/
COC(=O)/C(C#N)=C/c1c[nH]c2ccccc12	3.9	-22.2	2.3	-35.0	146.5*	193.4*	128.8*	160.4*
O=C1OCC2=C1C(c1ccc(F)cc1)c1cc3c(cc1N2)OCCO3 (stereo unspecified)	77.9*	1.4	11.6	-38.5	138.3*	96.5	104.9	101.3
Cc1c(NC(=S)NC(=O)c2cc3ccccc3o2)c(=O)n(-c2ccccc2)n1C	-1.4	-3.2	3.7	1.4	98.8	/	/	/
CC(C)Cn1c(N)c(-c2nc(C(C)C)c(C(=O)c3ccccc3F)s2)c(=O)n(C)c1=O	-1.9	-6.3	3.7	4.8	99.9	/	/	/
CCCOC(=O)c1ccc(NC(=O)c2cc(Cl)ccc2OC)cc1	1.0	9.1	9.4	35.1	72.4	/	/	/
COc1cc(/C=N/NC(=O)c2csc3c2CCCC3)cc(OC)c1O	-1.8	-3.8	2.9	-16.3	116.2	/	/	/
